Experimental data reported in ChEMBL document CHEMBL1121468, “Synthesis and blood pressure lowering activity of 3-(substituted-amino)-1,2,4-benzothiadiazine 1-oxide derivatives” (1980).
Activity calls are given as the source filed them. No cut-off for these calls is given here.

Legend:
Rattus norvegicus [1] = test: Percentage blood pressure lowering in spontaneously hypertensive rats within 3 hr of intraperitoneal administration at 50 mg/kg; type: functional
How it was run: (§1)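 Male Wistar/Kyoto SHR, about 6 months old, 300–400 g, housed four per cage with chow and water ad libitum. Drug given ip as a suspension in saline with 2% Emulphor EL-620. Systolic pressure was measured indirectly, mostly with photoelectric sensors at 25 °C, and earlier by a modified Friedman–Freed method with 30–45 s warming at 32 °C. Reported value: maximum % lowering within 3 h, mean ± SE.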

Oryctolagus cuniculus [2] = test: Minimum effective dose level to give significant blood pressure lowering effect in normotensive rabbits after administering intravenously; type: functional; details: iv; for minimal effective dose: read-out: MED
How it was run: (§2)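 Conscious rabbits held in a stock. After 30 min, a 30-min control recording was taken, then drug was given into an ear vein and recording continued for 120 min. Mean arterial pressure (electrically damped) and heart rate were averaged at 10-min intervals over 120 min. The dose was adjusted to the minimum giving p < 0.05 lowering; in practice a ≥10 mmHg mean fall was significant. Vehicle: saline with 2% Emulphor EL-620.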

Rattus norvegicus [3] = test: Percentage blood pressure lowering in spontaneously hypertensive rats within 3 hr of intraperitoneal administration at 25 mg/kg; type: functional; how it was run: as §1
Oryctolagus cuniculus [4] = test: Minimum effective dose level to give significant blood pressure lowering effect in normotensive rabbits after administering intravenously; NA denotes not active at 2.5 mg/kg; type: functional, organism-based; set-up: dose 2.5 mg/kg; how it was run: as §2
Rattus norvegicus [5] = test: Percentage blood pressure lowering in spontaneously hypertensive rats within 3 hr of intraperitoneal administration at 5 mg/kg; type: functional; how it was run: as §1
Rattus norvegicus [6] = test: Percentage blood pressure lowering in spontaneously hypertensive rats within 3 hr of intraperitoneal administration at 20 mg/kg; type: functional; how it was run: as §1
Rattus norvegicus [7] = test: Percentage blood pressure lowering in spontaneously hypertensive rats within 3 hr of intraperitoneal administration at 20 mg/kg; Not statistically significant; type: functional; how it was run: as §1
Rattus norvegicus [8] = test: Percentage blood pressure lowering in spontaneously hypertensive rats within 3 hr of intraperitoneal administration at 50 mg/kg; Not statistically significant; type: functional; how it was run: as §1
Rattus norvegicus [9] = test: Percentage blood pressure lowering in spontaneously hypertensive rats within 3 hr of intraperitoneal administration at 1.0 mg/kg; type: functional; how it was run: as §1
Rattus norvegicus [10] = test: Percentage blood pressure lowering in spontaneously hypertensive rats within 3 hr of intraperitoneal administration at 2 mg/kg; type: functional; how it was run: as §1
Rattus norvegicus [11] = test: Percentage blood pressure lowering in spontaneously hypertensive rats within 3 hr of intraperitoneal administration at 0.5 mg/kg; type: functional; how it was run: as §1
Oryctolagus cuniculus [12] = test: Mean blood pressure lowering in normotensive rabbits over 2 h of intravenous administration at 0.008 mg/kg
Oryctolagus cuniculus [13] = test: Mean blood pressure lowering in normotensive rabbits over 2 hr of intravenous administration at 0.125 mg/kg
Rattus norvegicus [14] = test: Percentage blood pressure lowering in spontaneously hypertensive rats within 3 hr of intraperitoneal administration at 10 mg/kg; type: functional; how it was run: as §1

Structure (SMILES) | BP decrease (Rattus norvegicus [1]) | minimal effective dose (Oryctolagus cuniculus [2]) | other results
COc1cc2c(cc1OC)S(C)(=O)=NC(N1CCC(O)(c3ccccc3)CC1)=N2.Cl (configuration not stated) | 21.4% |  | 
COc1cc2c(cc1OC)S(C)(=O)=NC(N1CCN(c3ccccc3)CC1)=N2.Cl.Cl (configuration not stated) |  | 0.625 mg/kg | BP decrease (Rattus norvegicus [3]): 30.8%
COc1cc2c(cc1OC)S(C)(=O)=NC(N1CCN(Cc3ccccc3)CC1)=N2.Cl.Cl (configuration not stated) | 32.9% | 2.5 mg/kg | 
COc1cc2c(cc1OC)S(C)(=O)=NC(NC(C)C)=N2.Cl (configuration not stated) | 17.7% | 2.5 mg/kg | 
COc1cc2c(cc1OC)S(=O)(C(C)C)=NC(N1CCN(C(=O)c3ccco3)CC1)=N2.Cl (configuration not stated) | 34.3% |  | 
CS1(=O)=NC(N2CCN(C(=O)c3ccco3)CC2)=Nc2cc3c(cc21)OCO3.Cl (configuration not stated) | 18.2% |  | BP decrease (Oryctolagus cuniculus [4]): inactive
COc1cc2c(cc1OC)S(C)(=O)=NC(N1CCC(c3ccccc3)CC1)=N2.Cl (configuration not stated) | 30.2% | 0.16 mg/kg | 
COc1cc2c(cc1OC)S(C)(=O)=NC(N1CCC(O)CC1)=N2.Cl (configuration not stated) |  | 0.625 mg/kg | BP decrease (Rattus norvegicus [5]): 56.9%
COc1cc2c(cc1OC)S(C)(=O)=NC(N(C)C)=N2.Cl (configuration not stated) | 24.8% | 0.125 mg/kg | 
COc1cc2c(cc1OC)S(C)(=O)=NC(Nc1ccccc1)=N2.Cl (configuration not stated) | 19.9% | 1 mg/kg | 
COc1cc2c(cc1OC)S(C)(=O)=NC(N1CCC(OC(C)=O)CC1)=N2.Cl (configuration not stated) |  | 0.25 mg/kg | BP decrease (Rattus norvegicus [6]): 43%
CCS1(=O)=NC(N2CCN(C(=O)c3ccco3)CC2)=Nc2cc(OC)c(OC)cc21.Cl (configuration not stated) | 18.2% | 2.5 mg/kg | 
COc1cc2c(cc1OC)S(C)(=O)=NC(N1CCCN(C(=O)c3ccco3)CC1)=N2.Cl (configuration not stated) |  | 1.25 mg/kg | BP decrease (Rattus norvegicus [7]): -1%
COc1cc2c(cc1OC)S(C)(=O)=NC(N1CCNCC1)=N2.Cl.Cl (configuration not stated) |  | 10 mg/kg | BP decrease (Rattus norvegicus [8]): 9.1%
CNC1=Nc2cc(OC)c(OC)cc2S(C)(=O)=N1.Cl (configuration not stated) |  | 0.16 mg/kg | BP decrease (Rattus norvegicus [8]): 11.3%
COc1cc2c(cc1OC)S(C)(=O)=NC(N1CCCCC1)=N2.Cl (configuration not stated) |  | 1.25 mg/kg | BP decrease (Rattus norvegicus [8]): 17.1%
COc1cc2c(cc1OC)S(C)(=O)=NC(N1CCN(C(=O)c3nnc(SC)o3)CC1)=N2.Cl (configuration not stated) |  | 0.2 mg/kg | BP decrease (Rattus norvegicus [9]): 14%
COc1cc2c(cc1OC)S(C)(=O)=NC(N1CCC(C(=O)c3ccccc3)CC1)=N2.Cl (configuration not stated) |  |  | BP decrease (Rattus norvegicus [10]): 25.8%
COc1cc2c(cc1OC)S(=O)(c1ccccc1)=NC(N1CCN(C(=O)c3ccco3)CC1)=N2.Cl (configuration not stated) | 26.1% | 1.25 mg/kg | 
COc1cc2nc(N3CCN(C(=O)c4ccco4)CC3)nc(N)c2cc1OC.Cl [PRAZOSIN HYDROCHLORIDE] |  |  | MED (Oryctolagus cuniculus [2]): 0.025 mg/kg; BP decrease (Rattus norvegicus [11]): 14.7%
COc1cc2c(cc1OC)S(C)(=O)=NC(N1CCC(C#N)(c3ccccc3)CC1)=N2.Cl (configuration not stated) |  |  | BP decrease (Rattus norvegicus [8]): 1.6%
COc1cc2c(c(OC)c1OC)S(C)(=O)=NC(N1CCN(C(=O)c3ccco3)CC1)=N2.Cl (configuration not stated) | 20.6% | 0.04 mg/kg | 
COc1cc2c(cc1OC)S(C)(=O)=NC(N1CCC(n3c(O)nc4ccccc43)CC1)=N2.Cl (configuration not stated) | 22.5% | 2.5 mg/kg | 
COc1cc2c(cc1OC)S(C)(=O)=NC(N1CCN(C(=O)c3ccco3)CC1)=N2.Cl (configuration not stated) |  |  | BP decrease (Oryctolagus cuniculus [12]): 11.9 mmHg; BP decrease (Rattus norvegicus [11]): 28.8%; BP decrease (Oryctolagus cuniculus [13]): 24.8 mmHg
COc1cc2c(cc1OC)S(C)(=O)=NC(N1CCN(C)CC1)=N2.Cl.Cl (configuration not stated) | 19.7% | 5 mg/kg | 
CCOc1cc2c(cc1OCC)S(C)(=O)=NC(N1CCN(C(=O)c3ccco3)CC1)=N2.Cl (configuration not stated) | 16.4% | 2.5 mg/kg | 
CCN(CC)C1=Nc2cc(OC)c(OC)cc2S(C)(=O)=N1.Cl (configuration not stated) |  | 0.04 mg/kg | BP decrease (Rattus norvegicus [10]): 37.3%
COc1cc2c(cc1OC)S(C)(=O)=NC(NCc1ccccc1)=N2.Cl (configuration not stated) | 28.9% | 1.25 mg/kg | 
COc1cc2c(cc1OC)S(C)(=O)=NC(N1CCC(C(O)c3ccccc3)CC1)=N2.Cl (configuration not stated) |  | 0.008 mg/kg | BP decrease (Rattus norvegicus [14]): 40.9%
COc1cc2c(cc1OC)S(C)(=O)=NC(N1CCN(C(=O)c3ccccc3)CC1)=N2.Cl (configuration not stated) | 25.5% | 0.312 mg/kg | 
